Source: ChEMBL document CHEMBL1141674, “Effects of 3-(4'-geranyloxy-3'-methoxyphenyl)-2-trans propenoic acid and its ester derivatives on biofilm formation by two oral pathogens, Porphyromonas gingivalis and Streptococcus mutans” (2008)
In brackets after ≈: the same amount, converted by molar mass. Activity calls are given as the source filed them. No cut-off for these calls is given here.

Assays:
[1] = tested on: Porphyromonas gingivalis; test: Antimicrobial activity against Porphyromonas gingivalis ATCC 33277 assessed as bacterial growth at 31.2 ug/ml after 4 hrs by XTT assay relative to control; format: functional; settings: in the assay text read “after 48 hrs by absorbance at 660 nm” for “after 4 hrs by XTT assay”
[2] = tested on: Porphyromonas gingivalis; test: Antimicrobial activity against Porphyromonas gingivalis ATCC 33277 assessed as bacterial growth at 15.6 ug/ml after 4 hrs by XTT assay relative to control; format: functional; settings: in the assay text read “after 48 hrs by absorbance at 660 nm” for “after 4 hrs by XTT assay”
[3] = tested on: Porphyromonas gingivalis; test: Antimicrobial activity against Porphyromonas gingivalis ATCC 33277 assessed as bacterial growth at 7.8 ug/ml after 4 hrs by XTT assay relative to control; format: functional
Procedure, shortened: (§1)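 P. gingivalis biofilms were pre-grown for 48 h (24 h THB-HK culture diluted to OD660 0.07, 37 °C, anaerobic). They were then exposed to compound dilutions for 4 h at 37 °C under anaerobiosis. Viability was read by XTT reduction: fresh reagent of 12.5 parts XTT (1 mg/ml stock in PBS) to 1 part menadione (1 mM stock in acetone), 1 h at 37 °C, A490.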

[4] = tested on: Porphyromonas gingivalis; test: Antimicrobial activity against Porphyromonas gingivalis ATCC 33277 assessed as bacterial growth at 3.9 ug/ml after 4 hrs by XTT assay relative to control; format: functional; procedure, shortened: as §1
[5] = tested on: Streptococcus mutans; test: Antimicrobial activity against Streptococcus mutans ATCC 25175 assessed as effect on bacterial growth after 4 hrs by XTT assay relative to control; format: functional, organism-based
[6] = tested on: Porphyromonas gingivalis; test: Antimicrobial activity against Porphyromonas gingivalis ATCC 33277 assessed as bacterial growth at 125 ug/ml after 48 hrs by absorbance at 660 nm relative to control
[7] = tested on: Porphyromonas gingivalis; test: Antimicrobial activity against Porphyromonas gingivalis ATCC 33277 assessed as bacterial growth at 62.5 ug/ml after 48 hrs by absorbance at 660 nm relative to control
[8] = tested on: Porphyromonas gingivalis; test: Antimicrobial activity against Porphyromonas gingivalis ATCC 33277 assessed as bacterial growth at 62.5 ug/ml after 4 hrs by XTT assay relative to control; format: functional; settings: in the assay text read “after 48 hrs by absorbance at 660 nm” for “after 4 hrs by XTT assay”
[9] = tested on: Porphyromonas gingivalis; test: Antimicrobial activity against Porphyromonas gingivalis ATCC 33277 assessed as bacterial growth at 125 ug/ml after 4 hrs by XTT assay relative to control; format: functional; settings: in the assay text read “after 48 hrs by absorbance at 660 nm” for “after 4 hrs by XTT assay”
[10] = tested on: Streptococcus mutans; test: Antimicrobial activity against Streptococcus mutans ATCC 25175 assessed as inhibition of biofilm formation at 3.9 ug/ml after 48 hrs; format: functional, organism-based
[11] = tested on: Porphyromonas gingivalis; test: Antimicrobial activity against Porphyromonas gingivalis ATCC 33277 assessed as inhibition of biofilm formation at 31.3 ug/ml after 48 hrs; format: functional; set-up: scale not given: the % may be the effect or the level left
Procedure, shortened: (§2)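 A 24 h P. gingivalis culture in THB-HK was diluted to OD660 0.07 and mixed 1:1 with serial compound dilutions in THB-HK; untreated wells served as controls. Plates were held 48 h at 37 °C anaerobically and growth was read at A660. Washed biofilms were stained with 0.04% crystal violet for 15 min, eluted with 95% ethanol and read at A550. Triplicates; mean ± SD of two independent experiments.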

[12] = tested on: Porphyromonas gingivalis; test: Antimicrobial activity against Porphyromonas gingivalis ATCC 33277 assessed as bacterial growth at 15.6 ug/ml after 48 hrs by absorbance at 660 nm relative to control
[13] = tested on: Porphyromonas gingivalis; test: Antimicrobial activity against Porphyromonas gingivalis ATCC 33277 assessed as inhibition of biofilm formation after 48 hrs; format: functional; settings: ATCC 33277, 48 h; procedure, shortened: as §2
[14] = tested on: Streptococcus mutans; test: Antimicrobial activity against Streptococcus mutans ATCC 25175 assessed as inhibition of biofilm formation after 48 hrs; format: functional; settings: ATCC 25175, 48 h
[15] = tested on: Porphyromonas gingivalis; test: Antimicrobial activity against Porphyromonas gingivalis ATCC 33277 assessed as bacterial growth at 31.2 ug/ml after 48 hrs by absorbance at 660 nm relative to control

COC(=O)c1ccc(OC(=O)/C=C/c2ccc(OC/C=C(\C)CCC=C(C)C)c(OC)c2)c(OC)c1
Activity [1]: 72% | Activity [2]: 76% | Activity [3]: 87% | Activity [4]: 98% | Activity [5]: inactive | Activity [6]: 40% | Activity [7]: 49%

Oc1ccc(O)cc1 [HYDROQUINONE]
Activity [8]: 13% | Activity [1]: 17% | Activity [2]: 15% | Activity [3]: 27% | Activity [4]: 45% | Activity [5]: inactive | Activity [6]: 14%

O=C1C=C(O)C(=O)c2ccccc21 [LAWSONE]
Activity [8]: 79% | Activity [1]: 86% | Activity [2]: 92% | Activity [3]: 100% | Activity [4]: 103% | Activity [5]: inactive | Activity [6]: 49%

COc1cc(/C=C/C(=O)Oc2ccccc2OC)ccc1OC/C=C(\C)CCC=C(C)C
Activity [9]: 32% | Activity [8]: 25% | Activity [1]: 28% | Activity [2]: 22% | Activity [3]: 25% | Activity [4]: 61% | Activity [5]: inactive

COc1cc(/C=C/C(=O)O)ccc1OC/C=C(\C)CCC=C(C)C
Activity [9]: 13% | Activity [8]: 9% | Activity [1]: 15% | Activity [3]: 68% | Activity [4]: 81% | Activity [10]: Active | Activity [5]: inactive | Activity [11]: 80% | Activity [12]: 34%

N=C(NCCCCCCNC(=N)NC(=N)Nc1ccc(Cl)cc1)NC(=N)Nc1ccc(Cl)cc1 [CHLORHEXIDINE]
MIC [13]: 6 µM (≈ 3.03 µg/mL) | MIC [14]: 3 µM (≈ 1.52 µg/mL)

COc1cc(/C=C/C(=O)OC2=CC(=O)c3ccccc3C2=O)ccc1OC/C=C(\C)CCC=C(C)C
Activity [9]: 17% | Activity [8]: 16% | Activity [2]: 105% | Activity [3]: 124% | Activity [4]: 110% | Activity [5]: inactive | Activity [15]: 34%
